Read-outs that look alike come from different tables or passages of the source.
What was measured:
[1] = target: ABCB1 (Homo sapiens, UniProt P08183); experiment: Bidirectional permeability and efflux, MDCKII-ABCB1 monolayers; format: in vitro ADME; conditions: for CLABCB1,vitro: Blood-CSF barrier, Eq. 2; for Papp A→B at 1 h, 1 µM: human, MDCK-MDR1, pH 7.4
[2] = cited from earlier work; for observed CL/F / observed apparent volume of distribution (V/F): population pharmacokinetic analysis in patients with cancer
[3] = Binding to brain tumor tissues; format: in vitro ADME; conditions: human, patient brain tumor tissue
[4] = mice; cited from earlier work
[5] = Whole-body PBPK model drug-specific parameters; design: species or system human; conditions: Observed; for Ka: estimated from observed data
[6] = system: CDK4; conditions: read-out: in vitro IC50 for inhibition of CDK4; cited from earlier work
[7] = target: T1, ABCG2 (Homo sapiens, UniProt Q9UNQ0); experiment: Bidirectional permeability and efflux, MDCKII-ABCG2 monolayers; format: in vitro ADME; conditions: for Papp A→B at 1 h, 1 µM: pH 7.4
T1 sequence (Q9UNQ0 1-655): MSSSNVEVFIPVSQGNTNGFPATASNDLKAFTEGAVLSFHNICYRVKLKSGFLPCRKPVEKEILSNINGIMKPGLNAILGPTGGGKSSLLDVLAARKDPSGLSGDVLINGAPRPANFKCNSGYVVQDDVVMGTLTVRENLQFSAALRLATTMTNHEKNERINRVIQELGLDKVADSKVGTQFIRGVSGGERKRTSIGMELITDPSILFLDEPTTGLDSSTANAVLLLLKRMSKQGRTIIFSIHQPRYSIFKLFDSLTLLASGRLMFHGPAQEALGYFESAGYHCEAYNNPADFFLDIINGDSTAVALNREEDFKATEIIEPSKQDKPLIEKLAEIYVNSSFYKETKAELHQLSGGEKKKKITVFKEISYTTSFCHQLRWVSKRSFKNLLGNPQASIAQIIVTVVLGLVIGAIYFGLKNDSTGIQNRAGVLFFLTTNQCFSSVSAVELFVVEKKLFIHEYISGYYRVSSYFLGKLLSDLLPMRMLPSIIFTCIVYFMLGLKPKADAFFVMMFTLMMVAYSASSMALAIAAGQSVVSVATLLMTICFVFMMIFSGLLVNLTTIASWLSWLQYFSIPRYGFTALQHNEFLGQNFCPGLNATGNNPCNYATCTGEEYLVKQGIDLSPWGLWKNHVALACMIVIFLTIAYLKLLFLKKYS

[8] = cited from earlier work; for observed unbound tumor concentration, median (range): patients with glioblastoma
[9] = Passive transcellular permeability, parental MDCKII monolayers; format: in vitro ADME; conditions: dog, MDCK, pH 7.4
In short: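 Bidirectional transport (apical-to-basolateral and basolateral-to-apical) across parental MDCKII cell monolayers grown on transwell filters, with pH 7.4 in both apical and basolateral chambers. Apparent permeability is reported for each direction, along with the efflux ratio. Values are mean ± SD from at least three independent experiments, each run in duplicate.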

[10] = In vitro metabolism in human liver microsomes; format: in vitro ADME; conditions: for K m / Vmax: HLM; for fuinc: HLM incubation; for microsomal CLint: human, pooled liver microsomes
[11] = system: glioblastoma; conditions: single‐agent treatment; cited from earlier work
[12] = rats; cited from earlier work
[13] = In vitro metabolism in human intestinal microsomes; format: in vitro ADME; conditions: for fumic: HIM section, fraction unbound in microsomal incubation; for microsomal CLint: human, pooled intestinal microsomes
[14] = system: CDK6; conditions: read-out: in vitro IC50 for inhibition of CDK6; cited from earlier work
[15] = Binding to patient plasma proteins; format: in vitro ADME; conditions: human, plasma of patients with cancer

ABCB1, sequence (P08183 whole entry): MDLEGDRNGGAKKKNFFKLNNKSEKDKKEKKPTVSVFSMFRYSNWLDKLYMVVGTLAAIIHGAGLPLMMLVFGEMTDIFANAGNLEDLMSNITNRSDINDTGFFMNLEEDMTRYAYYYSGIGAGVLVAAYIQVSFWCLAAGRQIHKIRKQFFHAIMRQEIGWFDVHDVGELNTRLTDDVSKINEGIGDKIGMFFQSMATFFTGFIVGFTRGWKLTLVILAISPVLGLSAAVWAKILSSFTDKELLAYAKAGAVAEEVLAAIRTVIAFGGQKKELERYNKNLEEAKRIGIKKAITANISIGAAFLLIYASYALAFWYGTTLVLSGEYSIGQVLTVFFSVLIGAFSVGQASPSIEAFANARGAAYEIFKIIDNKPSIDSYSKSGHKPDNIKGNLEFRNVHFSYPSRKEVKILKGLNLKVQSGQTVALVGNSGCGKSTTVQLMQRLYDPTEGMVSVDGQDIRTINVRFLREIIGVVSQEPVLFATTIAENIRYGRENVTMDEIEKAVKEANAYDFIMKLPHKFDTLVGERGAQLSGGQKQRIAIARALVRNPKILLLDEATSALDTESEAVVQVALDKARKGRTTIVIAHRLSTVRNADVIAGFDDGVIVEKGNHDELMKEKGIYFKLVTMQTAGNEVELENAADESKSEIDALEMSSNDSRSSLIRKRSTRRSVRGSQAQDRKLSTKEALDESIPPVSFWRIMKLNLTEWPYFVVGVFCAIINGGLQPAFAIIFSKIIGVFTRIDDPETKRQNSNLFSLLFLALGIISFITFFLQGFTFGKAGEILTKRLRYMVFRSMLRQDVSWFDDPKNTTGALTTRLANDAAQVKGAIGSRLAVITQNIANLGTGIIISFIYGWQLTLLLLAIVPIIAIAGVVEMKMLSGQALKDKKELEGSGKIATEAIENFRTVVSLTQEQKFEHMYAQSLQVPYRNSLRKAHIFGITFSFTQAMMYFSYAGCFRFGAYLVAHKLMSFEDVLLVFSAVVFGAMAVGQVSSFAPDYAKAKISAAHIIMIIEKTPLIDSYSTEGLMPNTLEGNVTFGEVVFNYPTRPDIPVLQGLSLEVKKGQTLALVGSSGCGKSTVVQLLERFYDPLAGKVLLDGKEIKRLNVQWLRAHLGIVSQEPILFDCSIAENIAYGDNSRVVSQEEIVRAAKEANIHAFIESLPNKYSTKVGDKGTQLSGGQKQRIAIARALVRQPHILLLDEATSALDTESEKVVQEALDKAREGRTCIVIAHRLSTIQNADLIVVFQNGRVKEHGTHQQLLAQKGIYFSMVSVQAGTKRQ

Compound | CLABCB1,vitro [1] [µL/min/mg] | Papp A→B at 1 h, 1 µM [1] [×10⁻⁶ cm/s] | observed CL/F [2] [L/h] | observed apparent volume of distribution (V/F) [2] | fraction unbound [3] | brain penetration K p,uu [4] | Lag time [5] [h] | Ka [5] | IC50 [6] [nM] | Papp A→B at 1 h, 1 µM [7] [×10⁻⁶ cm/s] | Papp A→B at 1 h, 1 µM [9] [×10⁻⁶ cm/s] | K m [10] [µM] | Vmax [10] [pmol/min/mg] | fuinc [10] | microsomal CLint [10] [µL/min/mg] | K m ([13]; HIM) [µM] | fumic [13] | microsomal CLint [13] [µL/min/mg] | IC50 [14] [nM] | fraction unbound [15] | also measured
CCN1CCN(Cc2ccc(Nc3ncc(F)c(-c4cc(F)c5nc(C)n(C(C)C)c5c4)n3)nc2)CC1 [Abemaciclib, abemaciclib] | 800 | […] | […] | […] | […] | […] | […] | 0.197 | […] | 7.98 ± 0.42 | 9.09 ± 2.21 | […] | […] | […] | 15.9 | […] | […] | 4.29 | […] | […] | observed CSF concentrations (range) ([8]; 10 patients, daily or twice daily oral 50–275 mg for 15 days): […]; observed mean CSF K p,uu ([8]; patients): 0.70; patients with glioblastoma who achieved stable disease [11]: […]; brain penetration K p,uu [12]: […]; Vmax ([13]; HIM): 494.3 pmol/min/mg
CC(=O)c1c(C)c2cnc(Nc3ccc(N4CCNCC4)cn3)nc2n(C2CCCC2)c1=O [Palbociclib, palbociclib] | […] | […] | […] | 2,342 L | […] | […] | […] | 0.367 | […] | 7.73 ± 0.25 | […] | 78.1 | – | […] | […] | 70.4 | […] | […] | […] | 0.126 | brain penetration K p,uu [12]: […]
CN(C)C(=O)c1cc2cnc(Nc3ccc(N4CCNCC4)cn3)nc2n1C1CCCC1 [Ribociclib, ribociclib] | […] | 1.77 ± 0.82 | – | – | 0.044 | – | 0.5 | 0.8 | […] | […] | 7.17 ± 1.85 | 13.4 | 313.7 | […] | 23.4 | 28.8 | […] | […] | 39 | 0.125 | observed apparent oral clearance (CL/F) ([2]; 900 mg q.d. for 5 days, glioblastoma patients): […]; observed median CSF K p,uu ([8]; 12 patients with glioblastoma, 900 mg q.d. for 5 days): 1.8; observed unbound tumor concentration, median (range) ([8]; enhancing tumor regions): […]; observed unbound tumor concentration, median (range) ([8]; non‐enhancing tumor regions): […]
COc1cc2ncnc(Nc3ccc(F)c(Cl)c3)c2cc1OCCCN1CCOCC1 [gefitinib] | – | – | – | – | – | – | – | – | – | – | – | – | – | – | – | – | – | – | – | – | efflux ratio at 1 h, 1 µM ([7]; with Ko143 1 µM in the top chamber): 8.86

Source: PMC7854954 (Clinical Pharmacology and Therapeutics, 2020)
